Source: PubChem
TRPC4 inh: blocks the mouse TRPC4 cation channel; Q9QUQ5; HEK293 TRPC4beta/mu-opioid, DAMGO-evoked Fluo4 calcium flux; stronger effect = lower value; B-score at 10 µM; hit rate 0.39% among 300,000;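 active = B-score over 3 SD under the library average, no early fluorescence shift, positive overall ratio signal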
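material = TRPC4beta/mu-opioid receptor HEK293 cell line | probe or stimulus = sequential submaximal and maximal DAMGO stimulation | compound dosing = one concentration per compound | measured by = Fluo4 Ca2+ flux fluorescence | evaluation = integrated fluorescence ratio relative to baseline, converted to per-well B score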
TRPC4 act: opens the mouse TRPC4 cation channel. Q9QUQ5. HEK293 TRPC4beta/mu-opioid, Fluo4 calcium fluorescence; stronger effect = higher value. B-score at 10 µM. hit rate 0.49% among 310,000;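 active = B-score above 5 SD of library B-scores, and initial fluorescence ratio not above library mean plus 5 SD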;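 note: positive B-score marks a calcium rise read as TRPC4 activation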
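System: HEK293 cells stably co-expressing mouse TRPC4beta and mu-opioid receptor; Schedule: Fluo4 dye loading 45 min at room temperature, 110 s recording; Detection: Fluo4 fluorescence, kinetic; Evaluation: B-scored integrated calcium fluorescence ratio; Controls: buffer (low) and maximal DAMGO (high).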
TRPC4 PAM: allosterically enhances the mouse TRPC4 cation channel | HEK293 TRPC4beta/mu-opioid, DAMGO EC20, Fluo-4 Ca2+ flux; stronger effect = higher value | B-score at 10 µM | hit rate 0.42% among 310,000 | AID 2227;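 active = B-score of calcium response area above 5 SD of library B-scores, with initial fluorescence ratio within 5 SD of library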;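 note: B-score of integrated fluorescence ratio over time as area under calcium response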
TRPC6 inh: blocks the mouse TRPC6 cation channel | B-score at 10 µM | Q61143 | HEK293-TRPC6, membrane potential dye, ACh-evoked depolarization; stronger effect = lower value | hit rate 1.1% among 310,000;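 active = B-score under library mean minus 3 SD, initial fluorescence not abnormally high, positive integrated signal ratio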;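 note: B-score derived from integrated fluorescence ratio over the kinetic read; more negative B-score means stronger inhibition of depolarization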
Target sequence (Q61143 whole entry, looked up): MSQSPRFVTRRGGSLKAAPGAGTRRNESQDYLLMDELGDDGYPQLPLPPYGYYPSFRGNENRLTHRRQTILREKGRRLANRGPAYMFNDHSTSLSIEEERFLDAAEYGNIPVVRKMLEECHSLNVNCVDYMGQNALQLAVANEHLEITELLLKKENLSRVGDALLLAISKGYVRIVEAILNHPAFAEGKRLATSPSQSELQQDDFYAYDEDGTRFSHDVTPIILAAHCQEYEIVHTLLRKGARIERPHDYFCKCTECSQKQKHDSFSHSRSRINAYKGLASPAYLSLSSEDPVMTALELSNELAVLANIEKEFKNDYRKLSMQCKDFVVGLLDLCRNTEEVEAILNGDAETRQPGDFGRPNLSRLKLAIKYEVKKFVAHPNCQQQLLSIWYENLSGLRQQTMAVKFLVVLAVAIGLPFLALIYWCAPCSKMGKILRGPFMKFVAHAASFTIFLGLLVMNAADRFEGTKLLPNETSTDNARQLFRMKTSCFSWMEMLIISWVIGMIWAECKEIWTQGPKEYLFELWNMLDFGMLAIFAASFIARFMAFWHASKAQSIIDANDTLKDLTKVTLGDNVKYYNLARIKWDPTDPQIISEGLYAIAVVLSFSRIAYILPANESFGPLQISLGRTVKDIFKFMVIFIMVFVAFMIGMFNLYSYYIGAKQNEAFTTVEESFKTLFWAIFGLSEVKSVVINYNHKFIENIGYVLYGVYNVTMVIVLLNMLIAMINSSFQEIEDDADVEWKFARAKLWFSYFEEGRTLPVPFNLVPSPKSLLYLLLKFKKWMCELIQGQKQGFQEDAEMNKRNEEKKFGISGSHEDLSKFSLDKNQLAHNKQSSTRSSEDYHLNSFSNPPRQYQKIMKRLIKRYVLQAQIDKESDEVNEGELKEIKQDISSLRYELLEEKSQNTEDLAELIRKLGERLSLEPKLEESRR
TRPC6 act: activators of mouse TRPC6 channel. Q61143. HEK293-TRPC6 membrane potential dye fluorescence; stronger effect = higher value. B-score at 10 µM. hit rate 0.13% among 310,000;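 active = B-score of the integrated fluorescence ratio above library mean plus 3 SD, and starting fluorescence ratio within library mean plus 5 SD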;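 note: higher score means more depolarization so channel activation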
* hit, by the source's call; i = inactive; x = no result given. Only some compounds are listed: those with a hit (about 2.3% of all), similar ones and a draw of the others.

SMILES	TRPC4 inh	TRPC4 act	TRPC4 PAM	TRPC6 inh	TRPC6 act
CCOC(=O)C1=C(CS(=O)(=O)c2ccc(F)cc2)NC(=O)NC1c1ccc(O)c(O)c1 (stereo not given)	i	i	i	i	i
O=C(CCCSc1nc2ccccc2[nH]1)Nc1nnc(-c2ccccc2)o1	-6*	i	i	i	i
CC(Cc1ccccc1)N1C(=O)c2cccc([N+](=O)[O-])c2C1=O (stereo not given)	i	i	i	i	i
CC1CC(C)CN(CCCNC(=O)c2ccc(N3CCCC3=O)cc2)C1 (stereo not given)	i	i	25*	i	i
Cc1ccc2[nH]c(C(=O)O)c(-c3ccccc3)c2c1	i	i	i	i	i
COc1ccc(-c2nc3ncccc3n2O)cc1	i	i	i	i	i
Cc1cc(=O)n2nc(N3CCCC(C(=O)NCCCN4CC(C)CC(C)C4)C3)sc2n1 (stereo not given)	i	47*	i	i	i
CC(C)(C)C(=O)NC(=S)NNC(=O)c1sc2ccccc2c1Cl	i	256*	i	i	i
CCOC(=O)c1c(N)sc(C(O)(C(F)(F)F)C(F)(F)F)c1-c1ccccc1	-7*	i	i	i	i
O=C(c1ccccc1)n1c(=O)c(F)cn(COCCBr)c1=O	i	i	i	i	i
Cc1cccc(C(=O)NC2CCN(C(=O)Nc3ccc(F)cc3)CC2)c1	i	i	i	i	i
Cc1c(OCC(=O)NC2CCN(Cc3ccccc3)CC2)ccc2c3c(c(=O)oc12)CCC3	i	i	11*	i	i
O=C(NCCCN=C1NS(=O)(=O)c2ccccc21)c1ccc(Cl)cc1	i	i	i	i	i
CCc1cccc(NC(=O)Cn2c(=O)n(CCC(=O)NCC3CCCO3)c(=O)c3cc(OC)c(OC)cc32)c1 (stereo not given)	i	i	i	i	i
COc1ccc(/C=N/Nc2nc(N3CCCC3)nc(N3CCCC3)n2)cc1	i	i	i	i	i
O=C(Cn1c(=O)[nH]c2sc3c(c2c1=O)CCCC3)NCC1CCCO1 (stereo not given)	i	i	i	i	i
COCCN(CCOC)C(=O)c1cc2sc3ccccc3c2s1	i	i	13*	i	i
N#CCCN(C(=O)COC(=O)CCc1c[nH]c2ccccc12)c1ccc(F)cc1	i	i	i	i	i
COc1ccc(OCC(O)CNC2CCCC2)cc1 (stereo not given)	i	i	i	i	i
CC(C)CCOc1ccc(C(=O)NCC(c2ccco2)N(C)C)cc1 (stereo not given)	-7*	i	i	i	i
COc1ccc(CN2CCC(n3nccc3NC(=O)CCc3ccccc3)CC2)c(C)c1C	i	82*	i	i	i
O=C(c1ccccc1F)N1CCN(c2ccc([N+](=O)[O-])cc2-n2cccc2)CC1	i	i	18*	i	i
O=c1ccc(-c2ccc(S(=O)(=O)Nc3cccc(Br)c3)o2)n[nH]1	i	i	i	i	i
COc1ccc(N(C(=O)CNC(=O)c2ccco2)C(C(=O)NCC2CCCO2)c2ccccc2)cc1 (stereo not given)	i	i	11*	i	i
Cc1cc(NC(=O)C(C)SCC(=O)N(Cc2ccccc2)c2ccccc2)no1 (stereo not given)	-7*	i	i	i	i
SMILES	TRPC4 inh	TRPC4 act	TRPC4 PAM	TRPC6 inh	TRPC6 act
CC(=O)Nc1sc(N/N=C/c2ccc(C)cc2)nc1-c1ccc(C)cc1	i	i	i	i	i
Cc1cccn2c(=O)c3cc(C(=O)NCC4CCCO4)c(=N)n(C4CCCCC4)c3nc12 (stereo not given)	i	i	i	i	i
O=C1C(Cl)=C(N2CCN(Cc3ccccc3)CC2)C(=O)N1Cc1ccccc1	i	i	i	i	i
O=C(Cc1nc2ccccc2[nH]1)c1ccc([N+](=O)[O-])cc1	-6*	i	i	i	i
CC(=O)Nc1ccc(CN2CCCC(C(=O)c3cccc(C(F)(F)F)c3)C2)cc1 (stereo not given)	i	88*	i	i	i
Cc1c(Cl)c(C(=O)Nc2nc3ccccc3n2CCN2CCCCC2)nn1C	i	i	i	-8.2*	i
O=C(NCc1ccccc1)C1CCC(=O)N(CCN2CCOCC2)C1 (stereo not given)	i	i	i	i	i
COC(=O)c1ccc(Nc2cc(C)nc3ccccc23)cc1	-6*	i	i	i	i
c1ccc(-c2nc(NCc3cccs3)c3ccccc3n2)cc1	i	i	i	i	i
O=C(CCNC(=O)c1ccccc1Cl)Nc1ccccc1N1CCCC1	i	i	i	i	i
Cc1ccc(-c2cc(C(=O)N3CCC(C)CC3)c3ccccc3n2)cc1	i	i	12*	i	i
COc1ccc(Cl)cc1NC(=O)CCN1CCN(Cc2ccccc2)CC1	i	i	i	i	i
CCOc1ccc(N(C(=O)CNC(=O)c2ccco2)C(C(=O)NCC2CCCO2)c2ccccc2)cc1 (stereo not given)	i	i	i	i	i
CC(=O)OCCc1[nH]c2ccccc2c1C	i	i	i	i	i
Cc1ccc2[nH]c(C(=O)NN=C3CCCCC3)c(-c3ccccc3)c2c1	i	i	10*	i	i
COc1ccc(Cn2c(=O)c3c(nc(NCCO)n3C)n(C)c2=O)cc1	i	i	12*	i	i
COc1ccc(C(=O)Nc2ccccc2C(=O)NCc2cccnc2)cc1	i	i	i	i	i
O=[N+]([O-])c1cc(C(F)(F)F)ccc1N1CCCNCC1	i	83*	42*	i	i
Clc1ccc(Cl)c(OCCN2CCCC2)c1	i	i	i	i	i
CCCn1c(N)c(C(=O)CSc2n[nH]c(-c3ccc(C)cc3)n2)c(=O)[nH]c1=O	i	i	123*	i	i
CCn1c2ccccc2c2cc(CNCc3ccc(OC)cc3OC)ccc21	i	66*	i	i	i
COc1ccc(Br)cc1CN1CCC(N2CCCC2)CC1	i	i	17*	i	i
Cc1ccc(SCCNC(=S)Nc2ccccc2)cc1	i	i	i	i	i
CN1CCCN(S(=O)(=O)c2ccc(Cl)c(Cl)c2)CC1	i	i	12*	i	i
